# Beta apoptosis: blocks beta cell apoptosis. hit rate 0.8% among 300,000. protection from apoptosis, % (test concentration not listed). INS-1E cytokine-induced death, ATP luminescence, 48 h; percent of positive-control rescue, neutral wells zero;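 active = Every replicate reaches about 75%, or at least half do and their mean reaches it too, limit read from the data; inconclusive = At least half of replicates reach the limit but their mean does not; inactive = Under half of replicates reach the limit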;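 also: 0% = cytokine-treated negative control wells and 100% = positive control rescue; higher means more ATP so stronger rescue from cytokine killing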
# CSC inhib: cancer stem cell inhibition; cancer stem cell-like cells viability, luminescence; inhibition, % at 7.5 µM; hit rate 1.1% among 300,000; AID 2717; in the data active = inhibition above about 75%; inconclusive = no clear call, values can overlap the other calls; tested in HMLE shEcad cells
# Calb FLC: C. albicans growth modulation with fluconazole | C. albicans CaCi-2 (fluconazole-resistant clinical isolate) + fluconazole, Alamar Blue growth, 48 h | growth inhibition, % (test concentration not listed) | hit rate 0.57% among 300,000 | AID 1979;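 active = growth inhibition above about 58% in most replicates, limit read from the data, passing the limit was not always enough; inconclusive = exactly half the replicates above a set limit; inactive = most replicates below a set limit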;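 also: all wells also contain fluconazole at 8 µg/ml as a sub-toxic cotreatment; 0% = median of DMSO wells and 100% = median of geldanamycin control wells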
# Mdm2-MdmX inh: inhibitors of human Mdm2/MdmX interaction | O15151+Q00987 | SaOS-2 split-luciferase Mdm2/MdmX complementation, luminescence | inhibition, % at 8 µM | hit rate 3% among 330,000;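 active = inhibition of at least 50% at 8 µM in the primary screen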
# T cruzi inh: T. cruzi replication inhibition | inhibition, % (test concentration not listed) | hit rate 1.4% among 300,000 | T. cruzi beta-gal in NIH3T3, luminescence, 90 h;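 active = mean inhibition across valid replicates above about 55%, limit read from the data; inconclusive = mean below that limit but half or more replicates reach it; inactive = mean below it, under half of replicates reach it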;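 also: signal also drops with host cell toxicity which is not excluded here; 0% = plate median of DMSO wells and 100% = zero luminescence signal; higher percent means less beta-gal luminescence so fewer parasites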
#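 System: NIH/3T3 fibroblasts plus reporter T. cruzi. Medium: DMEM plus 2% FBS. Probe or stimulus: 5000 reporter trypomastigotes per well. Compound: single 50 nL compound addition per well in DMSO. Incubation: co-culture of at least 90 h after 3 h attachment. Detection: GalScreen β-gal luminescence, detergent lysis, 60 min. Evaluation: parasite load inhibition, %.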
# SKKanGAS inh: inhibitors of SKKanGAS S. pyogenes growth in kanamycin (SK-promoter or general growth effect) | BacTiter-Glo, 6 h | inhibition, % at 7.5 µM | hit rate 1.3% among 300,000 | AID 1662;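 active = mean replicate score, as percent of positive control median, at least 50; inconclusive = mean below 50 but one replicate at or above 50; inactive = mean and every replicate below 50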;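 also: strain carries kanamycin resistance gene driven by streptokinase promoter and grows in 40 µg/ml kanamycin; loss of luminescence reflects streptokinase promoter inhibition or plain growth inhibition; 0% = median of DMSO wells and 100% = positive control at its reference dose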
# Active calls of the source: *; ? = inconclusive; . = no result shown. An excerpt weighted towards active compounds, which were near 5.7% of everything screened.
SMILES,Beta apoptosis,CSC inhib,Calb FLC,Mdm2-MdmX inh,T cruzi inh,SKKanGAS inh
Oc1ccc(C2=NN(c3ccccc3)C(c3ccc(F)cc3)C2)cc1 (configuration not stated),-2,?,-8,3,40,81*
CN(C)CCCN(C(=O)c1ccc(N2C(=O)CCC2=O)cc1)c1nc2c(F)cccc2s1,-5,-11,4,-3,57*,-7
CC(=O)Nc1cccc(NC(=O)C(=O)NCC(c2ccco2)N2CCc3ccccc3C2)c1 (configuration not stated),-4,-9,2,20,11,3
COc1cc(OC)cc(-c2cc3nc(C)c(CCC(=O)NC(C)CCc4ccco4)c(C)n3n2)c1 (configuration not stated),6,-12,8,16,65*,9
CC(C)(C)c1cc(Cl)ccc1OCCOCCN1CCCC1,4,93*,-18,21,47,2
COc1ccc(-c2cc3ccccc3oc2=O)cc1NC(=O)c1ccc([N+](=O)[O-])o1,82*,.,6,6,56*,20
COc1cc(C(=O)Nc2nc(-c3ccc(F)cc3)cs2)ccc1OCC(=O)N1CCOCC1,29,-6,8,23,60*,-7
COCCN1CCN(c2c(C)c(C)nc3cc(-c4cccc(OC)c4)nn23)CC1,-3,-6,14,4,3,-3
CC(C)N(CCn1c(SCC(=O)N2CC(=O)Nc3ccccc32)nc2ccccc2c1=O)C(C)C,-3,-11,?,30,69*,1
Brc1ccc(CN2CCN(Cc3c[nH]c4ccccc34)CC2)cc1,88*,6,3,40,42,0
Clc1ccccc1-c1nnc2n1CCCCC2,-8,-3,-3,14,-13,7
O=C(Nc1ccccc1N1CCN(C(=O)c2ccc(Cl)cc2)CC1)c1cccc([N+](=O)[O-])c1,17,10,8,6,55*,25
O=S(=O)(CCN1CCN(c2ccccc2O)CC1)c1cc(Cl)ccc1Cl,.,.,.,14,.,.
CC(C)c1ccc(NC(=O)COc2ccccn2)cc1,0,-7,-3,-3,56*,13
CC(=O)c1ccc(S(=O)(=O)N2CCN(C(=O)CSC(=S)N3CCCC3)CC2)cc1,1,-7,0,18,-6,23
CC[C@]12c3[nH]c4ccccc4c3CCN1C(=O)C(CC(=O)NCCCOC)C[C@@H]2C(=O)N1CCN(C(=O)c2ccco2)CC1 (some centres not stated),-6,.,.,-41,.,.
O=[N+]([O-])c1ccc(CN2CCN(c3ccc(Cl)cc3)CC2)o1,-1,1,10,8,59*,6
CN(C(=O)COC(=O)/C=C/c1cccc([N+](=O)[O-])c1)C1CCS(=O)(=O)C1 (configuration not stated),-4,92*,4,40,-1,4
S=c1[nH]nc(COc2ccccc2)n1/N=C/C(Cl)=C/c1ccccc1,-11,142*,4,34,12,20
O=C(Nc1ccc(N2CCCC2)cc1)c1cc([N+](=O)[O-])ccc1N1CCOCC1,11,18,26,29,22,8
CC(C)OC(=O)c1c(NS(=O)(=O)c2ccccc2)sc2c1CCCC2,-16,-4,.,23,-6,97*
CN(C)CCCN(C(=O)c1ccc(C(=O)c2ccccc2)cc1)c1nc2ccc(F)cc2s1,3,1,-4,21,57*,2
CCOc1ccc(Nc2nc(N3CCCCC3)nc(N3CCCCC3)n2)cc1,0,-13,-15,9,31,62*
Cc1cc(C)c2c(n1)sc1c(=O)n(CC(=O)c3ccccc3)cnc12,-7,34,-8,-14,37,93*
Cc1ccc(S(=O)(=O)N2CCN(c3ncnc4scc(-c5ccccc5)c34)CC2)cc1,15,21,.,-10,.,.
COc1ccc(C2CC(c3ccccc3Cl)=NN2c2ccc(S(N)(=O)=O)cc2)cc1 (configuration not stated),.,.,.,45,.,.
OCCSc1nc(-c2ccccc2)nc2ccc(F)cc12,0,13,-6,-2,3,0
